Experimental data from ChEMBL document CHEMBL3085739, “Design, synthesis, and biological evaluation of 2-oxo-3,4-dihydropyrimido[4,5-d]pyrimidinyl derivatives as new irreversible epidermal growth factor receptor inhibitors with improved pharmacokinetic properties” (J Med Chem, 2013).
≈ marks a conversion by molar mass, not a printed value. Calls of active or inactive are those of the source. The rule behind the calls is not given here.

Key:
[1] = molecular target: Epidermal growth factor receptor (Homo sapiens, UniProt P00533, L858R); assay: Inhibition of EGFR L858R mutant (unknown origin); assay type: protein assay
Epidermal growth factor receptor (Homo sapiens, UniProt P00533, L858R), sequence (P00533 25-1210 L858R limits assumed): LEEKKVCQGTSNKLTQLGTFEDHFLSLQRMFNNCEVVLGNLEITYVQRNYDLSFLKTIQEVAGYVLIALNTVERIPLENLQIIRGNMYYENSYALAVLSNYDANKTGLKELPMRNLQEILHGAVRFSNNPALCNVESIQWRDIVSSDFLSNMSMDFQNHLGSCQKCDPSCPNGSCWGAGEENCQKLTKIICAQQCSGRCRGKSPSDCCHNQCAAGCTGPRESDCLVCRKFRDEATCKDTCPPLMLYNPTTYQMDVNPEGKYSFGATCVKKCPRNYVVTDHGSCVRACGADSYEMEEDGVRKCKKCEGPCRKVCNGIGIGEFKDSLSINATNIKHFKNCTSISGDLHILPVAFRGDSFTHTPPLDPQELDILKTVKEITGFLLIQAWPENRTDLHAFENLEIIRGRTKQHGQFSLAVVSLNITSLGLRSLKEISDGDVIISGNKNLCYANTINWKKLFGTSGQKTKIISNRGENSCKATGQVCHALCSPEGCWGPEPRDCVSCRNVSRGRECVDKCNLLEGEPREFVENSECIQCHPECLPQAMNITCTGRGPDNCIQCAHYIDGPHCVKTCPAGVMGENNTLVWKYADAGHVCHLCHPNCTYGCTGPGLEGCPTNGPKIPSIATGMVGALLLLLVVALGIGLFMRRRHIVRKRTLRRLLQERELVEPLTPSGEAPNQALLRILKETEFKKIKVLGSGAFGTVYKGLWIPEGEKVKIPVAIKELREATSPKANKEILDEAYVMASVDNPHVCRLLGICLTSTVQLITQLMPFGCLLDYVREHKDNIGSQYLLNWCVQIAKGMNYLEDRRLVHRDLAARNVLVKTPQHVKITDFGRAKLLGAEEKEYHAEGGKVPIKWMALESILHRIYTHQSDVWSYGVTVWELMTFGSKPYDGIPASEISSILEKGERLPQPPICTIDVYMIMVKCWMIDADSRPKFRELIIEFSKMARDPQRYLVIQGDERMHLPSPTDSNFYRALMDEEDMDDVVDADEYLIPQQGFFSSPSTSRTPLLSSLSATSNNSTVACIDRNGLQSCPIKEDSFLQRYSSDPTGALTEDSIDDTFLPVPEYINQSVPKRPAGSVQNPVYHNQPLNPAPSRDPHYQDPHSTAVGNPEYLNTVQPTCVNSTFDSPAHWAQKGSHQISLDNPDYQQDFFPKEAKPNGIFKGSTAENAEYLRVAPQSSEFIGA

[2] = molecular target: Proto-oncogene tyrosine-protein kinase receptor Ret (Homo sapiens) (UniProt P07949); assay: Binding affinity to RET (unknown origin)
Proto-oncogene tyrosine-protein kinase receptor Ret (Homo sapiens), sequence (P07949 whole entry, the tested form may be a part): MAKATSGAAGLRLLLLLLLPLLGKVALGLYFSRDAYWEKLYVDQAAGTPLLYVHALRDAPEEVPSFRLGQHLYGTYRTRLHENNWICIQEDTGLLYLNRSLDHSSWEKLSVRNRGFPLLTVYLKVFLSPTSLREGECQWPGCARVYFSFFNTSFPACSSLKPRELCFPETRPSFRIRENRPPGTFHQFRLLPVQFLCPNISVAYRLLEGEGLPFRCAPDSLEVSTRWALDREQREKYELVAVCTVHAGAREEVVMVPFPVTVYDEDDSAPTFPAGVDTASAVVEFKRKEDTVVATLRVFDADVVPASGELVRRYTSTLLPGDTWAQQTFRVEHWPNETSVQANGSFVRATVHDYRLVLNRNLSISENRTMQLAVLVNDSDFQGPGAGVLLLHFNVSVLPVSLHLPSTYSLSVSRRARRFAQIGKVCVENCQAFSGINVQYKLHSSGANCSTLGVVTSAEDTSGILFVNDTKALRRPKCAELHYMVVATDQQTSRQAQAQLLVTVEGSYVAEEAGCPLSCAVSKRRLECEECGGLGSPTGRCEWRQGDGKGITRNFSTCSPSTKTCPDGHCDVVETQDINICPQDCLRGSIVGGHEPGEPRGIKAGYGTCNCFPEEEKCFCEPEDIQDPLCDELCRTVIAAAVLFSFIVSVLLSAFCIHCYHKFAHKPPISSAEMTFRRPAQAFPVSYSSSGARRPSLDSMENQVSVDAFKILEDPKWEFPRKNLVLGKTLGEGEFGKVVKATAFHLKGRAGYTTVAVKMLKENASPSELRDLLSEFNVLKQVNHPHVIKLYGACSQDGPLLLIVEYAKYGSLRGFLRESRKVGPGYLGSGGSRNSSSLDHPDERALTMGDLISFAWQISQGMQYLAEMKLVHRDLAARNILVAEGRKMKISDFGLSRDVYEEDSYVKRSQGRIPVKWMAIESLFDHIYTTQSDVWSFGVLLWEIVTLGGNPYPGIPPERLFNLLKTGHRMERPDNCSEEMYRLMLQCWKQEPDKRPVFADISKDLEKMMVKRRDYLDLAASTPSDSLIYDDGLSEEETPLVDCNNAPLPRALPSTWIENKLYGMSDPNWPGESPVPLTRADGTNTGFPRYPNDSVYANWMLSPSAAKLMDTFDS

[3] = molecular target: Epithelial discoidin domain-containing receptor 1 (Homo sapiens) (UniProt Q08345); assay: Binding affinity to DDR1 (unknown origin)
Epithelial discoidin domain-containing receptor 1 (Homo sapiens), sequence (Q08345 whole entry, the tested form may be a part): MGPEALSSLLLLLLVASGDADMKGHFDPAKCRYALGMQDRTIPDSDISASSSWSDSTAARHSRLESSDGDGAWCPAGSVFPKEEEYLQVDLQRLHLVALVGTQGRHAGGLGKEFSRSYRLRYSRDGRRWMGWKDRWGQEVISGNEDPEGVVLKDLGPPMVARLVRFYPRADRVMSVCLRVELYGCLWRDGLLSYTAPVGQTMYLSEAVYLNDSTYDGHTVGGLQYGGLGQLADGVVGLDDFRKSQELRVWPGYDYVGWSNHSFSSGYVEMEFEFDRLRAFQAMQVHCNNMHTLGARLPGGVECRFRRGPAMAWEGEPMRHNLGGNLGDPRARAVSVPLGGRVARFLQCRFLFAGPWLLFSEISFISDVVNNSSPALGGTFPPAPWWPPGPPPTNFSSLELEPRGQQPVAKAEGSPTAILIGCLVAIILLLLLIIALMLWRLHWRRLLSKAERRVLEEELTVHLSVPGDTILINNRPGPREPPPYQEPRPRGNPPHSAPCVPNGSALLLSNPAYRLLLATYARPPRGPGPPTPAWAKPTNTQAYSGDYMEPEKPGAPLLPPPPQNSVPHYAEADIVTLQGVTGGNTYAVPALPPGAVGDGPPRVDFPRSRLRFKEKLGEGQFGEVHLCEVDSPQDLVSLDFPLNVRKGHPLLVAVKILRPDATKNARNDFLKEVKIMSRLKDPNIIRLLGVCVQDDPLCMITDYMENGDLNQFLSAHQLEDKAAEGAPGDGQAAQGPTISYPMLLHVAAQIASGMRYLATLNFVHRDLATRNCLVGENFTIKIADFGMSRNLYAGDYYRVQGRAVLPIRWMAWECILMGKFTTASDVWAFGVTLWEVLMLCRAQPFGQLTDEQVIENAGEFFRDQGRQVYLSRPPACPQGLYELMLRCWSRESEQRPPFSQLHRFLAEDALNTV

[4] = Antiproliferative activity against human HL7702 cells after 72 hrs by MTS assay; assay type: cell-based; details: L02, 72 h
[5] = molecular target: Platelet-derived growth factor receptor beta (Homo sapiens) (UniProt P09619); assay: Binding affinity to PDGFRbeta (unknown origin)
[6] = Cmax in Sprague-Dawley rat at 25 mg/kg, po by LC/MS analysis; assay type: ADME, organism-based; parameters: dose 25 mg/kg, route oral; details: in vivo
In short: (§1)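 Male Sprague-Dawley rats (180−220 g), n = 4 per route, single iv dose 5 mg/kg or oral gavage 25 mg/kg. Vehicle was 2% DMSO, 4% EtOH, 4% castor oil, 90% H2O. Orbital sinus blood was taken from 2 min to 72 h into heparinized tubes. Plasma levels were measured by LC/MS with propranolol internal standard and analysed by pharmacokinetic modelling.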

[7] = AUC (0 to infinity) in Sprague-Dawley rat at 5 mg/kg, iv by LC/MS analysis; assay type: ADME, organism-based; parameters: time infinity, dose 5 mg/kg, route intravenous; details: plasma; in short: as §1
[8] = system: Epidermal growth factor receptor (Homo sapiens), P00533 [L858R,T790M]; details: NCI-H1975, 33 nM
[9] = Clearance in Sprague-Dawley rat at 25 mg/kg, po by LC/MS analysis; assay type: ADME, organism-based; parameters: dose 25 mg/kg, route oral; details: in vivo; in short: as §1
[10] = Antiproliferative activity against human H460 cells expressing wild-type EGFR after 72 hrs by MTS assay; assay type: cell-based; details: NCI-H460, 72 h
In short: (§2)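 MTS proliferation assay: cells exposed to compound for 72 h at six concentrations (0.1 nM to 10 μM), each concentration run six times. Cell number per line set to give an absorbance of 0.5–1.2 at […]. IC50 from a nonlinear sigmoidal dose–response fit. Values are means of at least three independent experiments.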

[11] = molecular target: Tyrosine-protein kinase BTK (Homo sapiens) (UniProt Q06187); assay: Binding affinity to BTK (unknown origin)
NCI-H1975 [12] = assay: Effect on ERK protein level in human NCI-H1975 cells at 3 to 330 nM after 2 hrs by Western blotting analysis; assay type: functional, cell-based
In short: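 H1975 cells were grown 24 h, then treated for 2 h with DMSO or 3–330 nM compound. Lysates were sonicated, run on SDS-PAGE, blotted to PVDF, blocked in 5% BSA/TBST, and probed for phospho/total EGFR (pY1068), Akt and Erk1/2 (pT202/pY204) with peroxidase secondary antibodies. Blots are representative of three experiments.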

[13] = molecular target: Tyrosine-protein kinase Blk (Homo sapiens) (UniProt P51451); assay: Binding affinity to BLK (unknown origin)
Tyrosine-protein kinase Blk (Homo sapiens), sequence (P51451 2-505 limits assumed): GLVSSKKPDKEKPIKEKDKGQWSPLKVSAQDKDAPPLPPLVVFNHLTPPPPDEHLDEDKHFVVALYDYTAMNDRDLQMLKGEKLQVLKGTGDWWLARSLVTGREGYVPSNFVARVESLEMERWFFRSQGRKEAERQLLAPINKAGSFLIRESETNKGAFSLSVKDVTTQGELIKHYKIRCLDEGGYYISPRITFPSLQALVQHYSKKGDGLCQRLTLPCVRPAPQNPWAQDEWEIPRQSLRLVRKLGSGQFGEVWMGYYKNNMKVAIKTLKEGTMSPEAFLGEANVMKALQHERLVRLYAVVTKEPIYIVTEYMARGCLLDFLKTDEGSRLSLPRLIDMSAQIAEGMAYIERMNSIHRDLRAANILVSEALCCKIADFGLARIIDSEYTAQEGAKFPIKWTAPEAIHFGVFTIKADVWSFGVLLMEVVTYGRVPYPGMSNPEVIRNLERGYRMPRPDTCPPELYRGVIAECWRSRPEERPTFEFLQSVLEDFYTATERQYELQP

NCI-H358 = assay: Antiproliferative activity against human NCI-H358 cells expressing wild-type EGFR after 72 hrs by MTS assay; assay type: cell-based; details: NCI-H358, 72 h
[14] = Antiproliferative activity against human 95-D cells expressing wild-type EGFR after 72 hrs by MTS assay; assay type: cell-based; in short: as §2
[15] = Cmax in Sprague-Dawley rat at 5 mg/kg, iv by LC/MS analysis; assay type: ADME, organism-based; parameters: dose 5 mg/kg, route intravenous; details: in vivo; in short: as §1
[16] = molecular target: Epidermal growth factor receptor (Homo sapiens, UniProt P00533, T790M); assay: Inhibition of EGFR T790M mutant (unknown origin); assay type: protein assay
Epidermal growth factor receptor (Homo sapiens, UniProt P00533, T790M), sequence (P00533 25-1210 T790M limits assumed): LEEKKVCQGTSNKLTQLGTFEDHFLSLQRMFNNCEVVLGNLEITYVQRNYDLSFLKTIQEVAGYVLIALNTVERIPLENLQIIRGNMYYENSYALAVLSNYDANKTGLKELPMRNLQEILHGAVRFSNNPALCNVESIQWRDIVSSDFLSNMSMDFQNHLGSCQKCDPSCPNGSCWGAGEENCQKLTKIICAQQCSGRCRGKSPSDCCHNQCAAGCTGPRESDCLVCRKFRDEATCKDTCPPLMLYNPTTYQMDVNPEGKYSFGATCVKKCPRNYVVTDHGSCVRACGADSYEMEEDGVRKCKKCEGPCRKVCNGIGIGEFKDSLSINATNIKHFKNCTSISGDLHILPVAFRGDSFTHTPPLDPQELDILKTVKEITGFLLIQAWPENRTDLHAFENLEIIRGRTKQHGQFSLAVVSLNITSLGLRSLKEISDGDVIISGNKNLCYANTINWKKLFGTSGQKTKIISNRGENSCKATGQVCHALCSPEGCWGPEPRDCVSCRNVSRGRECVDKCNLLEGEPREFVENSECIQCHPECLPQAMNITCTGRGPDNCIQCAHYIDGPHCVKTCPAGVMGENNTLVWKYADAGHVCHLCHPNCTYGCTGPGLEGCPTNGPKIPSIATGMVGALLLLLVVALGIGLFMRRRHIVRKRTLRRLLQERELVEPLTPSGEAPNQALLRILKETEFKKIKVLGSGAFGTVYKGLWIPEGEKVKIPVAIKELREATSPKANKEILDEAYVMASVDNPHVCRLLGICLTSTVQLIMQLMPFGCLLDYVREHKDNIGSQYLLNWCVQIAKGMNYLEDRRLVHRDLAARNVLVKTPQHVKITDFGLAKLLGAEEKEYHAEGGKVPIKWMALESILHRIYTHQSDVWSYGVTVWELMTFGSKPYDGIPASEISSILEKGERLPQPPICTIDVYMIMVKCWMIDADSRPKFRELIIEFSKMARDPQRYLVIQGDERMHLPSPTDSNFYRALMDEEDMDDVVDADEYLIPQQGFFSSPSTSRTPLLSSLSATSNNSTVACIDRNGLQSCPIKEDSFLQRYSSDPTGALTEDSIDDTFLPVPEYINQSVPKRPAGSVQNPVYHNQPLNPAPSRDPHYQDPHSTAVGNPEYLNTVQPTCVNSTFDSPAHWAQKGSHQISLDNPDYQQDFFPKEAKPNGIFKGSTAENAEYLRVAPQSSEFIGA

NCI-H1975 [17] = assay: Antitumor activity against human NCI-H1975 cells xenografted in SCID nude mouse assessed as tumor growth inhibition at 10 mg/kg, po qd after 14 days; assay type: functional; details: NCI-H1975, 336 h, read-out: TGI
In short: (§3)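 SCID mice (6 weeks) were given H1975 cells subcutaneously in the right flank at 2 × 10^6 per mouse. At 200−300 mm3, n = 5 per group were randomized to daily oral vehicle or compound at 10 or 30 mg/kg for 14 days. Vehicle: 1% DMSO, 5% EtOH, 15% castor oil, 79% H2O. Tumors (W²·L/2) and body weight were measured every other day; TGI was calculated against vehicle controls.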

[18] = molecular target: T1, Dual specificity mitogen-activated protein kinase kinase 5 (Homo sapiens) (UniProt Q13163); assay: Binding affinity to MEK5 (unknown origin)
T1 sequence (whole entry): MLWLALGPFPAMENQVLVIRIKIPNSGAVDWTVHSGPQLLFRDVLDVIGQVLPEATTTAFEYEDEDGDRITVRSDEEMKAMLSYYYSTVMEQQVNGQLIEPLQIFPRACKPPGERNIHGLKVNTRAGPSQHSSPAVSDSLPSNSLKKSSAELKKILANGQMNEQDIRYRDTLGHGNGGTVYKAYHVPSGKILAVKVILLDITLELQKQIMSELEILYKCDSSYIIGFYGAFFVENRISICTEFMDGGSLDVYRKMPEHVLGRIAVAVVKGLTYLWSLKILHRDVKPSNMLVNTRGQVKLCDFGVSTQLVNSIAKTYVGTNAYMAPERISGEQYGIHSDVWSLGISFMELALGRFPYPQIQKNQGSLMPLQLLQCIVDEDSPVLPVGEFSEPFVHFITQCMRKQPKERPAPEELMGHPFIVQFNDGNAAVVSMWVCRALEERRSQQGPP

[19] = Thermodynamic aqueous solubility of the compound in PBS buffer at pH 6.8 after 24 hrs by HPLC analysis; assay type: physicochemical; details: PBS buffer, pH 6.8; read-out: Therm_solubility
In short: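 Compound was shaken in aqueous buffer at pH 6.8 for 24 h at ambient temperature; dissolved concentration was measured by HPLC.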

[20] = Oral bioavailability in Sprague-Dawley rat at 25 mg/kg by LC/MS analysis; assay type: ADME, organism-based; details: in vivo; in short: as §1
[21] = Antiproliferative activity against human HCC827 cells expressing EGFR E746 to A750 deletion mutant after 72 hrs by MTS assay; assay type: functional, cell-based; details: HCC827, 72 h; in short: as §2
[22] = AUC (0 to infinity) in Sprague-Dawley rat at 25 mg/kg, po by LC/MS analysis; assay type: ADME, organism-based; parameters: dose 25 mg/kg, route oral, time infinity; details: plasma; in short: as §1
NCI-H1975 [23] = assay: Antitumor activity against human NCI-H1975 cells xenografted in po dosed SCID nude mouse assessed as tumor growth inhibition administered qd after 14 days; assay type: functional, organism-based; in short: as §3
NCI-H1975 [24] = assay: Antitumor activity against human NCI-H1975 cells xenografted in SCID nude mouse assessed as tumor growth inhibition at 30 mg/kg, po qd after 14 days; assay type: functional; details: NCI-H1975, 336 h, read-out: TGI; in short: as §3
NCI-H1975 [25] = assay: Effect on GADPH protein level in human NCI-H1975 cells at 3 to 330 nM after 2 hrs by Western blotting analysis; assay type: functional, cell-based
[26] = molecular target: Epidermal growth factor receptor (Homo sapiens, UniProt P00533, L858R/T790M); assay: Inhibition of EGFR L858R/T790M double mutant (unknown origin) after 1.5 hrs by FRET-based Z'-Lyte assay; assay type: protein assay
[27] = molecular target: Mast/stem cell growth factor receptor Kit (Homo sapiens) (UniProt P10721); assay: Binding affinity to KIT (unknown origin)
[28] = molecular target: Receptor-type tyrosine-protein kinase FLT3 (Homo sapiens) (UniProt P36888); assay: Binding affinity to FLT3 (unknown origin)

With `C=CC(=O)N1CC[C@H](N2C(=O)N(c3ccccc3)Cc3cnc(Nc4ccc(N5CCN(C)CC5)c(C)c4)nc32)C1` the IC50 [1] was 3 nM, the Activity [2] was “Active” and the Activity [3] was “Active”. For the same molecule, the IC50 [4] was over 10000 nM, the Activity [5] was “Active” and the Cmax [6] was 1040 ng/mL. The AUC(0-inf) [7] was 1640 ng·h/mL, the inhibition [8] was “Active” and the CL/F [9] was 167 mL/min/kg. The IC50 [10] was 16000 nM, the Activity [11] was “Active” and the Activity (NCI-H1975 [12]) was “inactive”. The Activity [13] was “Active”, the IC50 (NCI-H358) was over 20000 nM and the IC50 [14] was 4000 nM. It also gave a Cmax [15] of 3980 ng/mL, an IC50 [16] of 10 nM and an inhibition in vivo at 10 mg/kg (NCI-H1975 [17]) of 35.4%. The Activity [18] was “Active”, the solubility thermodynamic at 24 h [19] was 1270 µg/mL (≈ 2290 µM) and the bioavailability [20] was 30%. The IC50 [21] was 5 nM, the AUC(0-inf) [22] was 2490 ng·h/mL and the TGI (NCI-H1975 [23]) was “Dose-dependent effect”. The inhibition in vivo at 30 mg/kg (NCI-H1975 [24]) was 56.8%, the Activity (NCI-H1975 [25]) was “inactive” and the IC50 [26] was 9.2 nM. The Activity [27] was “Active” and the Activity [28] was “Active”.
